Test results from article PMC3817526 (Nmr in Biomedicine, 2013).
Structures can show the parent of a compound that is named as a salt. Where two headings read alike, the source gives them in different places.

Experiments:
rat Bsep (rBsep) = target: T1, rat Bsep (rBsep) (Rattus norvegicus, UniProt O70127); experiment: Inhibition of [3H]-taurocholate uptake into rBsep membrane vesicles; assay type: biochemical; settings: read-out: IC50, [3H]-taurocholate uptake into vesicles expressing rBsep; geometric mean, 95% CL 109.8–153.2, n = 5
T1 sequence (O70127 1-1321): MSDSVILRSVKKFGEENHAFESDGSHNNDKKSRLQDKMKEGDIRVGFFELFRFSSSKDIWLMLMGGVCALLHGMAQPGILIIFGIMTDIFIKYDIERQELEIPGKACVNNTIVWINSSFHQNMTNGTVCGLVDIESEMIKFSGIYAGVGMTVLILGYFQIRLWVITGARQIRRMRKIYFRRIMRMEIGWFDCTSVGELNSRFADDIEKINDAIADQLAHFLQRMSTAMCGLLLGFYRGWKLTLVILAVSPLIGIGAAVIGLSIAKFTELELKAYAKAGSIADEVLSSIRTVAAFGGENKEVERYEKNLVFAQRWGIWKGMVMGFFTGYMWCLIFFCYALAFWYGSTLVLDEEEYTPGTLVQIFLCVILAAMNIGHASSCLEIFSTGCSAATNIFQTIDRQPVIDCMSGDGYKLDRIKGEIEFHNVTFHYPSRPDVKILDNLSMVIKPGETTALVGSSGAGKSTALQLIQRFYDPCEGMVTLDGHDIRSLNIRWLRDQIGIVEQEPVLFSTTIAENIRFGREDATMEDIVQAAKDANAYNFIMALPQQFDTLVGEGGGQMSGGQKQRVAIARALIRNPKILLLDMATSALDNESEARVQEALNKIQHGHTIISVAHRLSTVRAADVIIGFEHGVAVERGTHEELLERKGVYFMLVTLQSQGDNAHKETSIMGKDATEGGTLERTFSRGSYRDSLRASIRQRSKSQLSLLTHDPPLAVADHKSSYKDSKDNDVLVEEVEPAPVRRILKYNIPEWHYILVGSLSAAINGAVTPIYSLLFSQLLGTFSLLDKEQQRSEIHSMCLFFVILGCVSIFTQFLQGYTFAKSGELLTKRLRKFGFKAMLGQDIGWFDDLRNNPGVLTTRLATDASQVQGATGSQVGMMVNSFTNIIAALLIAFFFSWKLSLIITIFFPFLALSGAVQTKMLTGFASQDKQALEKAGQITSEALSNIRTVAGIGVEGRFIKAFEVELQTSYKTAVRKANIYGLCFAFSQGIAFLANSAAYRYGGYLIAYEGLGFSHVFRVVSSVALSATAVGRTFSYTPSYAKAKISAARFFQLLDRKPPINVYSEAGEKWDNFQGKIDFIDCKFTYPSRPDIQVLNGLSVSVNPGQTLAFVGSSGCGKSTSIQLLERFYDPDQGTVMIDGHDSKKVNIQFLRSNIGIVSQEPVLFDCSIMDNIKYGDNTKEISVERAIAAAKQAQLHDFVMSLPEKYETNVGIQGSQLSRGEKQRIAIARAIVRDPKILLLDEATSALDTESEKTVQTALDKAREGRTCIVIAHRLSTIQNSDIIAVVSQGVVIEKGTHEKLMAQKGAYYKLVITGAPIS

rat Mrp2 (rMrp2) = rat Mrp2 (rMrp2) (Rattus norvegicus, UniProt Q63120); experiment: Inhibition of CDF uptake into rMrp2 membrane vesicles; assay type: biochemical; settings: read-out: IC50, CDF uptake into vesicles expressing Mrp2; geometric mean, 95% CL 58.2–80.7, n = 4
Sequence of rat Mrp2 (rMrp2) (Q63120 whole entry): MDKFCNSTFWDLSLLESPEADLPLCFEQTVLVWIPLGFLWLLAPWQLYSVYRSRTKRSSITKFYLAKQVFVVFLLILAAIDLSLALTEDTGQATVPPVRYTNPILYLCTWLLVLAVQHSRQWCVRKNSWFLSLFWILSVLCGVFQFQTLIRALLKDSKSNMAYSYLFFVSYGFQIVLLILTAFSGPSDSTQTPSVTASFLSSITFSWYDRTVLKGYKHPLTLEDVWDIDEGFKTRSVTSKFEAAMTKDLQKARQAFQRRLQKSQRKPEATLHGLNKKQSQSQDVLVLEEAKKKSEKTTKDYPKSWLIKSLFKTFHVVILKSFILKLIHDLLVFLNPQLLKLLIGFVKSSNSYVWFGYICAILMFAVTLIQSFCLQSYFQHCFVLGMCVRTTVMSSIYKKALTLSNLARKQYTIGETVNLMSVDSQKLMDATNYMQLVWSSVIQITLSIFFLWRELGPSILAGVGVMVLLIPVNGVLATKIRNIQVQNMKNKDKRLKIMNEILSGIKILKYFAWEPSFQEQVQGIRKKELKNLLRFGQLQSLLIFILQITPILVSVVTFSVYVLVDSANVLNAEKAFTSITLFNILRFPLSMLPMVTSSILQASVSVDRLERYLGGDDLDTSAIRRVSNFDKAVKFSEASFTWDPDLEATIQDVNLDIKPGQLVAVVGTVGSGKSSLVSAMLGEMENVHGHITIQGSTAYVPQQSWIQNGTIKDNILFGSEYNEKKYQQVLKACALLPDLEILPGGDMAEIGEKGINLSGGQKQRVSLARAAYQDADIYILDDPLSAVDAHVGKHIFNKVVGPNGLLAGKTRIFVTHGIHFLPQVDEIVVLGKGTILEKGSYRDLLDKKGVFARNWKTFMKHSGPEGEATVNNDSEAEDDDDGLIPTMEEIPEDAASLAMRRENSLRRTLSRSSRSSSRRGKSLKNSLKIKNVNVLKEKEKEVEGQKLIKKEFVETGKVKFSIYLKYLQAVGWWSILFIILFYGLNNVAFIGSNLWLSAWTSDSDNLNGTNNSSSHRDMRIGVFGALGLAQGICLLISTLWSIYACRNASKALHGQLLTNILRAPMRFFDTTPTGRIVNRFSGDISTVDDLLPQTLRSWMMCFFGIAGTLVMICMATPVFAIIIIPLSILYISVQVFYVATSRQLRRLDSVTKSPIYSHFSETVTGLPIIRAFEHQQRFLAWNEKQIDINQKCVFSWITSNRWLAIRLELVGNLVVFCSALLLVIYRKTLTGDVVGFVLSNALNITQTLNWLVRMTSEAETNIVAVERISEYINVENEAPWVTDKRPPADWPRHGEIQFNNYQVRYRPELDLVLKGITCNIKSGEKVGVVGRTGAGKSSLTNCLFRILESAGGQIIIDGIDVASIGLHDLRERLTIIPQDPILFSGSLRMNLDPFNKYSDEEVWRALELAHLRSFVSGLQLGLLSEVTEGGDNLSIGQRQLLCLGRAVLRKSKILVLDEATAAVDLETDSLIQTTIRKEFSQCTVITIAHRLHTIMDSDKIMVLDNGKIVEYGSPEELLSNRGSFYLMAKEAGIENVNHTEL

[1] = tested on: hepatic uptake and biliary excretion of gadoxetate; assay type: in vivo, rat; settings: for Vmax, gadoxetate efflux into bile / k1, rate of gadoxetate uptake into the hepatocyte: mean ± SEM
In short: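 Rats (298 ± 26 g), six per group, got vehicle (water, 0.5% w/v HPMC/0.1% w/v polysorbate 80) or suspended compound by oral gavage (20–2000 mg/kg). Anaesthetised 30 min post-dose; DCE-MRI began 60 min post-dose, gadoxetate given by tail-vein pump at t = 5 min, acquisition run to 60 min (1 min/volume). Hepatocyte signal derived from liver and spleen signals using extracellular fraction; k1, Vmax, KM fitted by least-squares per dose group.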

[2] = Plasma chemistry analysis after CKA; assay type: in vivo, rat
liver = experiment: Liver pathology analysis; assay type: in vivo; settings: CKA 20, 200 or 500 mg/kg oral, rat
[3] = tested on: gadoxetate-induced MRI liver enhancement; settings: rats, cited from earlier work; for maximum hepatic MRI signal enhancement by gadoxetate: administration of OATP inhibitors
[4] = tested on: relative liver MRI signal enhancement; settings: healthy volunteers; cited from earlier work
[5] = Gadopentetate DCE-MRI estimation of volume fraction of extracellular space; assay type: in vivo, rat; settings: gadopentetate 100 µmol/kg i.v., five rats, haematocrit 0.45, mean ± SEM
In short: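 Healthy rats (282 ± 9 g). IntraGate FLASH DCE-MRI: ten 2 mm slices, TR 60.3 ms, TE 1.4 ms, flip 30°, 1 min/volume. Contrast given by tail-vein pump (5 ml/min) 5 min after acquisition start; acquisition continuous for 45 min. ve taken as the tissue/plasma AUC ratio, with plasma concentration equal to whole-blood concentration/(1 − Hct). Isoflurane overdose afterwards.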

[6] = 4.7 T, plasma value assumed for liver and spleen; cited from earlier work
[7] = rats; cited from earlier work
[8] = humans; cited from earlier work
[9] = CKA 20 mg/kg oral, rat, gadoxetate 25 µmol/kg i.v.
[10] = CKA 200 mg/kg oral, rat, gadoxetate 25 µmol/kg i.v.
[11] = CKA 500 mg/kg oral, rat, gadoxetate 25 µmol/kg i.v.
[12] = CKA 2000 mg/kg oral, rat, gadoxetate 25 µmol/kg i.v.
[13] = gadoxetate 25 µmol/kg i.v. in rats given vehicle only (no CKA)

In the case of `O=C(O)c1cc2cc(O)ccc2n1Cc1ccc(Cl)c(C(F)(F)F)c1` [CKA, 1-(4-chloro-3-trifluoromethyl-benzyl)-5-hydroxy-1-H-indole-2-carboxylic acid], the IC50 (rat Bsep (rBsep)) is reported as 130 µM, the IC50 (rat Mrp2 (rMrp2)) is reported as 68.5 µM and the “effect on the kinetic parameters k1, Vmax and KM of gadoxetate” value ([1]; CKA 20 mg/kg oral, compared with vehicle) is reported as “no significant effect”. For the same compound, the “Vmax, gadoxetate efflux into bile” value [1, 9] was 2.9 ± 0.4 µmol/s, the “k1, rate of gadoxetate uptake into the hepatocyte” value (“k1, rate” below) [1, 9] was 26.1 ± 3.3 µmol/s and the “Vmax, gadoxetate efflux into bile” value [1, 10] was 0.6 ± 0.2 µmol/s. The “k1, rate” value [1, 10] was 6.6 ± 1.9 µmol/s, the “gadoxetate enhancement of the bowel (images)” value ([1]; CKA 500 mg/kg oral) was “no enhancement” and the “Vmax, gadoxetate efflux into bile” value [1, 11] was 0.1 ± 0.1 µmol/s. For the same compound, the “k1, rate” value [1, 11] was 1.7 ± 0.4 µmol/s, the “Vmax, gadoxetate efflux into bile” value [1, 12] was 0.1 ± 0.1 µmol/s and the “k1, rate” value [1, 12] was 1.2 ± 0.2 µmol/s. The “rate of gadoxetate uptake into the liver and clearance from the liver into the GI tract (images)” value ([1]; CKA 200 and 500 mg/kg oral, compared with vehicle) was “marked and dose-dependent reduction”, the plasma bile acids ([2]; CKA 20-2000 mg/kg oral, rat) was “marked dose-dependent increases” and the plasma total bilirubin ([2]; CKA 20-2000 mg/kg oral, rat) was “marked dose-dependent increases”. For the same compound, the “plasma ALT levels” value ([2]; CKA 20-2000 mg/kg oral, rat, most evident at 500 and 2000 mg/kg) was “dose-related increase”, the “plasma ALT value” ([2]; single animal with necrosis, CKA 2000 mg/kg) was 344 IU/l and the “liver histology (H&E liver sections)” value (liver) was “no histological features indicative of drug-induced hepatotoxicity”.
For `C=CC1=C(C)/C(=C/c2[nH]c(Cc3[nH]c(/C=C4\NC(=O)C(C)=C4C=C)c(C)c3CCC(=O)O)c(CCC(=O)O)c2C)NC1=O` [bilirubin], the “maximum hepatic MRI signal enhancement by gadoxetate” value [3] is listed as “reduction”.
In the case of `O=C1OC(c2ccc(O)c(S(=O)(=O)O)c2)(c2ccc(O)c(S(=O)(=O)O)c2)c2c(Br)c(Br)c(Br)c(Br)c21` [bromosulfophthalein], the “maximum hepatic MRI signal enhancement by gadoxetate” value [3] is listed as “reduction”.
For `N.N.[Cl][Pt][Cl]` [cisplatin], the “maximum hepatic MRI signal enhancement by gadoxetate” value [3] is given as “reduction”.
For `COc1cccc2c1C(=O)c1c(O)c3c(c(O)c1C2=O)C[C@@](O)(C(=O)CO)C[C@@H]3O[C@H]1C[C@H](N)[C@H](O)[C@H](C)O1` [doxorubicin hydrochloride], the “maximum hepatic MRI signal enhancement by gadoxetate” value [3] is listed as “reduction”.
In the case of `CC[C@H]1OC(=O)[C@H](C)[C@@H](O[C@H]2C[C@@](C)(OC)[C@@H](O)[C@H](C)O2)[C@H](C)[C@@H](O[C@@H]2O[C@H](C)C[C@H](N(C)C)[C@H]2O)[C@](C)(O)C[C@@H](C)C(=O)[C@H](C)[C@@H](O)[C@]1(C)O` [erythromycin], the “relative liver MRI signal enhancement versus control subjects” value [4] is given as “did not show a statistically significant difference”.
In the case of `C[C@]12CC[C@@H]3c4ccc(O)cc4CC[C@H]3[C@@H]1CC[C@@H]2O[C@@H]1O[C@H](C(=O)O)[C@@H](O)[C@H](O)[C@H]1O` [estradiol 17-β-D-glucuronide], the “gadoxetate-induced MRI liver enhancement” value ([3]; single administration) is given as “transiently prolonged”.
For `O=C([O-])CN(CCN(CC(=O)[O-])CC(=O)O)CCN(CC(=O)[O-])CC(=O)O.[Gd+3]` [gadopentetate], the “liver fractional extracellular space (AUC ratio tissue/plasma)” value [5] is listed as 0.23 ± 0.02, the “spleen fractional extracellular space (AUC ratio tissue/plasma)” value [5] is listed as 0.43 ± 0.02 and the “relaxivity r1” value [6] is listed as 3.8 s⁻¹ mM⁻¹.
In the case of `CCOc1ccc(C[C@@H](CN(CCN(CC(=O)[O-])CC(=O)[O-])CC(=O)[O-])N(CC(=O)[O-])CC(=O)[O-])cc1.[Gd+3].[H+].[H+]` [gadoxetate], the “Vmax, gadoxetate efflux into bile” value [1, 13] is listed as 2.9 ± 0.3 µmol/s, the “k1, rate” value [1, 13] is listed as 29.4 ± 3.0 µmol/s and the “gadoxetate clearance, biliary” value [7] is listed as 70%. The “gadoxetate clearance, renal” value [7] was 30%, the “excreted via each route (biliary, renal)” value [8] was 50% and the “relaxivity r1” value [6] was 5.9 s⁻¹ mM⁻¹.
For `C[C@]12C=CC(=O)C=C1CC[C@@H]1[C@@H]2[C@@H](O)C[C@@]2(C)[C@H]1CC[C@]2(O)C(=O)CO` [prednisolone], the “maximum hepatic MRI signal enhancement by gadoxetate” value [3] is given as “reduction”.
In the case of `CC(C)NCC(O)COc1cccc2ccccc12` (stereo not shown) [propranolol hydrochloride], the “maximum hepatic MRI signal enhancement by gadoxetate” value [3] is given as “reduction”.
For `CO[C@H]1/C=C/O[C@@]2(C)Oc3c(C)c(O)c4c(O)c(c(/C=N/N5CCN(C)CC5)c(O)c4c3C2=O)NC(=O)/C(C)=C\C=C\[C@H](C)[C@H](O)[C@@H](C)[C@@H](O)[C@@H](C)[C@H](OC(C)=O)[C@@H]1C` [rifampicin], the “maximum hepatic MRI signal enhancement by gadoxetate” value [3] is listed as “reduction”.
For `CO[C@H]1/C=C/O[C@@]2(C)Oc3c(C)c(O)c4c(O)c(cc(O)c4c3C2=O)NC(=O)/C(C)=C\C=C\[C@H](C)[C@H](O)[C@@H](C)[C@@H](O)[C@@H](C)[C@H](OC(C)=O)[C@@H]1C` [rifamycin], the “maximum hepatic MRI signal enhancement by gadoxetate” value [3] is listed as “reduction”.
